According to article PMC3667667 (Clinical pharmacology and therapeutics, 2012):
“And” between values parts separate entries of the source, which are not always exact repeats. Identical values can stand only once.

Legend:
[1] = Pharmacokinetics of efavirenz in healthy subjects; settings: male, human, in vivo
CYP2B6 [2] = assay: CYP2B6 mRNA induction in primary human hepatocytes; type: cell-based; settings: freshly isolated human hepatocytes, efavirenz 1 μmol/l, vs DMSO control
CYP2B6 [3] = assay: CAR target gene expression in PBMCs treated in vitro; type: cell-based, human; settings: PBMCs of drug-naive individuals, 10 μmol/l, 48 h
ABCB1 [4] = assay: as above; type: cell-based, human; settings: PBMCs of drug-naive individuals, 10 μmol/l, 48 h
UGT1A1 = assay: as above; type: cell-based, human; settings: PBMCs of drug-naive individuals, 10 μmol/l, 48 h
CYP2B6 [5] = assay: Gene expression in PBMCs isolated from treated healthy individuals; type: in vivo, human; settings: single dose vs steady state; P = 0.036
CYP3A4 activity = assay: Plasma 4β-hydroxycholesterol, marker of CYP3A4 activity; type: in vivo, human
[6] = tested on: hepatic bilirubin metabolism; assay: Total bilirubin levels; type: in vivo, human
full-length CAR (CAR1) = settings: in vitro; ref 43 (Chen et al.); cited from earlier work
[7] = tested on: CAR variant containing the APYLT insertion; settings: in vitro; ref 43 (Chen et al.); cited from earlier work
ABCB1 [8] = settings: human intestinal cell line from colon adenocarcinoma; cited from earlier work
ABCB1 [9] = settings: cited from earlier work
ABCB1 [10] = settings: in vivo; ref 32 (Burhenne et al.); cited from earlier work
ABCC2 = settings: in vivo; ref 32 (Burhenne et al.); cited from earlier work
CYP3A = settings: rats, long-term treatment; cited from earlier work
ABCB1 [11] = settings: rats, everted gut sacs, long-term treatment; cited from earlier work
CYP3A4 [12] = settings: humans, long-term treatment; ref 36 (Mouly); cited from earlier work
ABCB1 (P-gp) = settings: humans, long-term treatment; ref 36 (Mouly); cited from earlier work
CYP3A4 [13] = settings: humans, long-term treatment; ref 36 (Mouly); cited from earlier work; remark: listed apart in the source
ABCB1 [14] = settings: ref 28 (Manceau et al.); cited from earlier work
CAR target genes = assay: Gene expression in PBMCs after multiple doses of ezetimibe; type: in vivo, human; settings: multiple doses of ezetimibe 10 mg, treatment period B
How it was run: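 PBMCs from 12 healthy male Caucasian volunteers aged 20–36 y, with the drug given after a fast of at least 10 h. EDTA blood (5 ml) drawn in the first 3 h of the pharmacokinetic day; spun 1,500g, 4 °C, 15 min; buffy coats pooled per subject, diluted in ice-cold PBS, Lymphoprep 700g, 30 min, room temperature. 1,500 ng total RNA reverse-transcribed; TaqMan real-time PCR for CYP2B6, UGT1A1, ABCB1, ABCC1, normalized to 18S-rRNA.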

For `O=C1Nc2ccc(Cl)cc2[C@@](C#CC2CC2)(C(F)(F)F)O1` [efavirenz], the “CLR gluc (renal clearance)” value [1] was 0.050 ± 0.054 mL/min, the C max ([1]; 400 mg) was 622 ± 244 ng/mL and the CL renal ([1]; 400 mg) was 0.062 ± 0.031 mL/min. The AUC(0-t) ([1]; 400 mg, AUC0–24 h) was 6710 ± 2340 ng·h/mL, the AUC(0-t) ([1]; 400 mg, AUC0–120 h) was 17000 ± 6390 ng·h/mL and the Tmax ([1]; 400 mg, T max) was 2.4 ± 1.9 h. The Tmax ([1]; Tmax) was 2 to 3 h, the “CYP2B6 expression in primary human hepatocytes” value (CYP2B6 [2]) was “significantly increased” and the “CYP2B6 mRNA induction in PBMCs in vitro” value (CYP2B6 [3]) was “significant induction”. The “ABCB1 mRNA induction in PBMCs in vitro” value (ABCB1 [4]) was “significant induction”, the “UGT1A1 mRNA induction in PBMCs in vitro” value (UGT1A1) was “significant induction” and the “Pearson r, increase in CYP2B6 expression in PBMCs vs reduction in efavirenz AUC” value (CYP2B6 [5]) was 0.61 and 0.608. The “Pearson r, change in efavirenz AUC vs change in 4β-hydroxycholesterol levels” value (CYP3A4 activity; single dose vs steady state, P = 0.052) was −0.572, the 4β-hydroxycholesterol/cholesterol ratio (CYP3A4 activity; study days 25 and 30, multiple doses of efavirenz) was “significant induction” and the “Total bilirubin levels after treatment” value ([6]; long-term efavirenz, mean ± SD, before treatment 9.82 ± 3.86, P = 0.023) was 6.34 ± 2.48 mg/dL. For the same compound, the “Trans-activating activity toward full-length CAR (CAR1)” value (full-length CAR (CAR1)) was “high trans-activating activity”, the “Trans-activating activity toward CAR variant containing the APYLT insertion” value [7] was “negligible activity” and the “ABCB1 expression and function in LS180 cells” value (ABCB1 [8]) was “increased expression and function”. The “ABCB1 induction in PBMCs in vitro” value (ABCB1 [9]) was “induction”, the “ABCB1 expression in PBMCs” value (ABCB1 [10]) was “no significant induction” and the “ABCC2 expression in PBMCs” value (ABCC2) was “no significant induction”. The “Hepatic CYP3A-mediated midazolam metabolism” value (CYP3A) was “induce”, the “ABCB1-mediated intestinal efflux of rhodamine 123” value (ABCB1 [11]) was “without affecting” and the “CYP3A4-mediated metabolism (erythromycin breath test)” value (CYP3A4 [12]) was “induction”. The “Intestinal ABCB1 (P-gp) expression levels” value (ABCB1 (P-gp)) was “no impact” and the “Intestinal CYP3A4 expression levels” value (CYP3A4 [13]) was “no impact”.

For `CO[C@H]1/C=C/O[C@@]2(C)Oc3c(C)c(O)c4c(O)c(c(/C=N/N5CCN(C)CC5)c(O)c4c3C2=O)NC(=O)/C(C)=C\C=C\[C@H](C)[C@H](O)[C@@H](C)[C@@H](O)[C@@H](C)[C@H](OC(C)=O)[C@@H]1C` [rifampin], the “ABCB1 induction after treatment of cells” value (ABCB1 [14]) is listed as “no induction”.

In the case of `CCC1(c2ccccc2)C(=O)NC(=O)NC1=O` [phenobarbital], the “ABCB1 induction after treatment of cells” value (ABCB1 [14]) is listed as “no induction”.

With `O=C1[C@H](CC[C@H](O)c2ccc(F)cc2)[C@@H](c2ccc(O)cc2)N1c1ccc(F)cc1` [ezetimibe] the “Impact on target gene expression in PBMCs” value (CAR target genes) was “did not observe an impact” and the “Impact on total bilirubin levels” value ([6]; multiple doses of ezetimibe, study days 15 and 17) was “No such impact”.
